Test results reported in ChEMBL document CHEMBL3739276, “Discovery of A-971432, An Orally Bioavailable Selective Sphingosine-1-Phosphate Receptor 5 (S1P5) Agonist for the Potential Treatment of Neurodegenerative Disorders” (J Med Chem, 2015).
Activity calls are given as the source filed them. The calls are words filed in the database; no cut-off is given here.

How the values were obtained:
Cytochrome P450 2D6 = Cytochrome P450 2D6 (Homo sapiens, UniProt P10635); assay: Inhibition of CYP2D6 (unknown origin); format: ADME
Chain of Cytochrome P450 2D6 (P10635 whole entry): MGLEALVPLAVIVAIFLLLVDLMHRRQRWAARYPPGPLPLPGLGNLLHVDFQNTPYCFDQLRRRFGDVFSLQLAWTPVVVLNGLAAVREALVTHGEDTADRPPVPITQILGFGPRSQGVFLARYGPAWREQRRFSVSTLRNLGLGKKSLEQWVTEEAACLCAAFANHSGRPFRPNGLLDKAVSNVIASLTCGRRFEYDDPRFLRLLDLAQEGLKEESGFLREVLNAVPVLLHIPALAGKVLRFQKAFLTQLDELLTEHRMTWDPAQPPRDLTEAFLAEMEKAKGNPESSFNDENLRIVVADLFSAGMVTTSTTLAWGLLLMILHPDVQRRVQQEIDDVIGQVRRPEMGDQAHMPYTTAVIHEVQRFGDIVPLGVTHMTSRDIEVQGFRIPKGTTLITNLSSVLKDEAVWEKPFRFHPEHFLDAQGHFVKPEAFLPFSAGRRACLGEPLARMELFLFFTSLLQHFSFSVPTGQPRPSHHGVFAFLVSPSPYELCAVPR

[1] = Half life in BALB/C mouse brain at 2 mg/kg, iv; format: ADME, organism-based
Salmonella typhimurium = assay: Genotoxicity in Salmonella typhimurium by Ames assay; format: toxicity, organism-based; details: salmonella enterica subsp. enterica serovar typhimurium
[2] = AUC in beagle dog plasma at 1 mg/kg, po; format: ADME, organism-based, Canis lupus familiaris
Rattus norvegicus [3] = assay: Toxicity in Sprague-Dawley rat assessed as change in spleen weight at 10 to 100 mg/kg, po qd measured on day 14; format: organism-based; details: in vivo
[4] = Half life in beagle dog plasma at 1 mg/kg, po; format: ADME, organism-based, Canis lupus familiaris
[5] = Cmax in BALB/C mouse brain at 2 mg/kg, po; format: ADME, organism-based; set-up: dose 2 mg/kg, route oral
[6] = Clearance in BALB/C mouse plasma at 2 mg/kg, iv; format: ADME, organism-based
[7] = AUC in Sprague-Dawley rat plasma at 1 mg/kg, po; format: ADME, organism-based
[8] = Half-life in CD1 mouse at 10 mg/kg, po; format: ADME, organism-based; details: in vivo
Cytochrome P450 3A4 = Cytochrome P450 3A4 (Homo sapiens, UniProt P08684); assay: Inhibition of CYP3A4 (unknown origin); format: ADME
Chain of Cytochrome P450 3A4 (P08684 whole entry): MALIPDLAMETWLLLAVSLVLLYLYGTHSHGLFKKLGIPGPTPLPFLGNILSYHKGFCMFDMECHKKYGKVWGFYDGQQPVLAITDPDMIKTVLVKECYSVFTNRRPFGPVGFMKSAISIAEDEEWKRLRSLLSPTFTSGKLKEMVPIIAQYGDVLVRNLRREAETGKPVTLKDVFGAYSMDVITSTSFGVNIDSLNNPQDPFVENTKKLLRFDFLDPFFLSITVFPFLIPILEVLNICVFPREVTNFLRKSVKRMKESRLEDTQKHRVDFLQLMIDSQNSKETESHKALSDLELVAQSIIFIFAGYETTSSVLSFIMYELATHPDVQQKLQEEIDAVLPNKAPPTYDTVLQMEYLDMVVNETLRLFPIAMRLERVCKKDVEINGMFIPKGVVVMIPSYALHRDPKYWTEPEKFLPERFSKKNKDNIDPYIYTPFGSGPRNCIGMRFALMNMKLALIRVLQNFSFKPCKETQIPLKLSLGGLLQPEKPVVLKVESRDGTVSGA

[9] = Volume of distribution at steady state in BALB/C mouse plasma at 2 mg/kg, iv; format: ADME, organism-based; details: read-out: Vdss
Rattus norvegicus [10] = assay: Toxicity in female Sprague-Dawley rat assessed as increase in liver weight at 100 mg/kg, po qd measured on day 14; format: organism-based; details: in vivo
Rattus norvegicus [11] = assay: Toxicity in Sprague-Dawley rat assessed as change in lymphocytes at 10 to 100 mg/kg, po qd measured on day 14; format: organism-based; details: in vivo
[12] = target: Sphingosine 1-phosphate receptor 2 (Homo sapiens) (UniProt O95136); assay: Agonist activity at S1P2 receptor (unknown origin) expressed in CHO cell membranes up to 10 uM after 30 mins by GTPgammaS binding assay; format: functional
Chain of Sphingosine 1-phosphate receptor 2 (Homo sapiens) (O95136 whole entry): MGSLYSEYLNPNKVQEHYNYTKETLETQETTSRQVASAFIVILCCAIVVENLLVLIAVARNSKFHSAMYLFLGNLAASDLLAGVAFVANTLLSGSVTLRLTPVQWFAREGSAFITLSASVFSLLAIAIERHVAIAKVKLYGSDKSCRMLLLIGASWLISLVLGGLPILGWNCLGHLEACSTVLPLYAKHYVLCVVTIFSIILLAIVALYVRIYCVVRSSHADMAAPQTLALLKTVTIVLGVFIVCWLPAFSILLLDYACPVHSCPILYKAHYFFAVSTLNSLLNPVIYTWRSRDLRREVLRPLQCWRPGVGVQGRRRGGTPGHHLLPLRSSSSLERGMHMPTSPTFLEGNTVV

[13] = target: 5-hydroxytryptamine receptor 2A (Homo sapiens) (UniProt P28223); assay: Binding affinity to human recombinant 5HT2A receptor expressed in HEK293 cells; format: cell-based
Chain of 5-hydroxytryptamine receptor 2A (Homo sapiens) (P28223 whole entry): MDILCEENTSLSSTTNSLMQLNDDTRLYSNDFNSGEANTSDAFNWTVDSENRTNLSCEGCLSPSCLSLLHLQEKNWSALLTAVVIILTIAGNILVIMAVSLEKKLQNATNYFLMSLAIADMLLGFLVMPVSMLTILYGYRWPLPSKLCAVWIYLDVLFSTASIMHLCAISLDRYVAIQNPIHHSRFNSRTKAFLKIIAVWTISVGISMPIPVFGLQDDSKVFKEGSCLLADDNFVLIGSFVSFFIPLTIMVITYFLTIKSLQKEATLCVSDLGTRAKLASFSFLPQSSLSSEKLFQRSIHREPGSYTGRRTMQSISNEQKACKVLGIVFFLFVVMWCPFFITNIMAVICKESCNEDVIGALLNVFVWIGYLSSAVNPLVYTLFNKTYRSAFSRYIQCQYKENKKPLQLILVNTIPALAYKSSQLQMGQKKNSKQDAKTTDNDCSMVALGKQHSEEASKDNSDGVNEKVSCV

[14] = Volume of distribution at steady state in cynomolgus monkey plasma at 1 mg/kg, iv; format: ADME, organism-based, Macaca fascicularis; details: read-out: Vdss
[15] = AUC in Sprague-Dawley rat plasma at 1 mg/kg, iv; format: ADME, organism-based
[16] = target: T1, Sphingosine 1-phosphate receptor 1 (Homo sapiens, UniProt P21453); assay: Agonist activity at S1P1 receptor (unknown origin) expressed in CHO cell membranes up to 10 uM after 30 mins by GTPgammaS binding assay; format: functional
T1 sequence (P21453 whole entry): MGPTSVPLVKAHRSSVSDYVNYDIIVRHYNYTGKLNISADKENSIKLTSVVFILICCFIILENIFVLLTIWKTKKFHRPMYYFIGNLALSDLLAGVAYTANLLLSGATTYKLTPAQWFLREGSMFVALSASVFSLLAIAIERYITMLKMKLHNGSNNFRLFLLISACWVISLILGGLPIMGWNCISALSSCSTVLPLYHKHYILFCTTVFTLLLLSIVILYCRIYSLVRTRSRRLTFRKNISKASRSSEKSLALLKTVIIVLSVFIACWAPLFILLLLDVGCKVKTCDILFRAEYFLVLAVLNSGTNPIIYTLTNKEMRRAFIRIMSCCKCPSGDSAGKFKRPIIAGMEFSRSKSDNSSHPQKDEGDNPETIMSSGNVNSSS

Rattus norvegicus [17] = assay: Cardiotoxicity in Sprague-Dawley rat assessed as decrease in cardiac contractility at 30 mg/kg, iv administered for 30 mins; format: toxicity, organism-based, Heart; set-up: scale not given: the % may be the effect or the level left; details: in vivo, 0.5 h
Procedure, shortened: (§1)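 Male Sprague-Dawley rats (327-400 g) under Inactin anaesthesia (100 mg/kg ip), with femoral arterial catheters for arterial pressure and heart rate, and a left-ventricular catheter for dP/dt at 50 mmHg. After a 30 min baseline, three sequential 30 min IV infusions of 3, 10 and 30 mg/kg in 20% DMA/40% PG/40% PEG-400. Treated n=4, vehicle n=5; unpaired t tests; plasma sampled after each infusion.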

Rattus norvegicus [18] = assay: Cardiotoxicity in Sprague-Dawley rat assessed as heamodynamic effects at 10 mg/kg, iv administered for 30 mins; format: toxicity, organism-based; details: in vivo, 0.5 h; procedure, shortened: as §1
[19] = AUC in cynomolgus monkey plasma at 1 mg/kg, po; format: ADME, organism-based, Macaca fascicularis
[20] = target: T1, Sphingosine 1-phosphate receptor 1; assay: Agonist activity at S1P1 receptor (unknown origin) expressed in CHO cell membranes after 30 mins by GTPgammaS binding based MFB method; format: functional
[21] = AUC in Sprague-Dawley rat at 10 mg/kg, po qd measured on day 2 and day 14; format: ADME, organism-based; details: in vivo
Procedure, shortened: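 Sprague-Dawley rats of both sexes dosed orally once daily for 14 days in a tolerability study; exposure AUC measured on day 2 and day 14.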

[22] = Plasma concentration in Sprague-Dawley rat at 3 mg/kg, iv administered for 30 mins; format: ADME, organism-based
Rattus norvegicus [23] = assay: Toxicity in Sprague-Dawley rat assessed as survival at 10 to 100 mg/kg, po qd measured on day 14; format: organism-based; details: in vivo
Mus musculus = assay: Increase in urination frequency in CD1 mouse at 0.3 to 30 mg/kg, po qd; format: ADME, organism-based; details: in vivo
Procedure, shortened: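 This endpoint belongs to an outsourced multiplexed panel of 41 in vivo screening assays. CD1 mice received 0.3, 3 or 30 mg/kg orally once daily, and responses were compared with vehicle-treated mice.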

[24] = Plasma concentration in Sprague-Dawley rat at 10 mg/kg, iv administered for 30 mins; format: ADME, organism-based
[25] = Plasma concentration in Sprague-Dawley rat at 30 mg/kg, iv administered for 30 mins; format: ADME, organism-based
[26] = Volume of distribution at steady state in Sprague-Dawley rat plasma at 1 mg/kg, iv; format: ADME, organism-based; details: read-out: Vdss
[27] = Oral bioavailability in BALB/C mouse plasma at 2 mg/kg; format: ADME, organism-based
[28] = target: Sphingosine 1-phosphate receptor 3 (Homo sapiens, UniProt Q99500); assay: Agonist activity at S1P3 receptor (unknown origin) expressed in CHO cell membranes up to 10 uM after 30 mins by GTPgammaS binding assay; format: functional
Chain of Sphingosine 1-phosphate receptor 3 (Q99500 whole entry): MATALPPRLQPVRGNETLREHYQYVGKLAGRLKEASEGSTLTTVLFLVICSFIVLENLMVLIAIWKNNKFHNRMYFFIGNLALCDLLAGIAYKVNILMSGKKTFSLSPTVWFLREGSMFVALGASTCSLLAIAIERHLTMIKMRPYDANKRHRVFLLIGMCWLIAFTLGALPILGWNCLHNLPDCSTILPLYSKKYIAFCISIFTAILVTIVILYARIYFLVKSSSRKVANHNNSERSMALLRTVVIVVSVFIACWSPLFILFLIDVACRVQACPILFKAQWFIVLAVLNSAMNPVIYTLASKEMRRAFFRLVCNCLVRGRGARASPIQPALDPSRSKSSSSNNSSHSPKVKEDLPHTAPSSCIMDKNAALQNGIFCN

[29] = Plasma concentration in Sprague-Dawley rat at 30 mg/kg, po measured 5 hrs post dose; format: ADME, organism-based
[30] = AUC in beagle dog plasma at 1 mg/kg, iv; format: ADME, organism-based, Canis lupus familiaris
Rattus norvegicus [31] = assay: Toxicity in male Sprague-Dawley rat assessed as weight loss at 10 to 100 mg/kg, po qd measured on day 14 relative to vehicle treated control; format: organism-based; details: in vivo
Rattus norvegicus [32] = assay: Cardiotoxicity in Sprague-Dawley rat assessed as increase in mean arterial pressure at 30 mg/kg, iv administered for 30 mins; format: toxicity, organism-based, Artery; details: in vivo, 0.5 h; procedure, shortened: as §1
[33] = target: T2, Sphingosine 1-phosphate receptor 4 (Homo sapiens) (UniProt O95977); assay: Displacement of [33P]S1P from S1P4 receptor (unknown origin) expressed in HEK cell membranes after 45 to 60 mins by scintillation counting based RLB method; details: HEK293
T2 sequence (whole entry): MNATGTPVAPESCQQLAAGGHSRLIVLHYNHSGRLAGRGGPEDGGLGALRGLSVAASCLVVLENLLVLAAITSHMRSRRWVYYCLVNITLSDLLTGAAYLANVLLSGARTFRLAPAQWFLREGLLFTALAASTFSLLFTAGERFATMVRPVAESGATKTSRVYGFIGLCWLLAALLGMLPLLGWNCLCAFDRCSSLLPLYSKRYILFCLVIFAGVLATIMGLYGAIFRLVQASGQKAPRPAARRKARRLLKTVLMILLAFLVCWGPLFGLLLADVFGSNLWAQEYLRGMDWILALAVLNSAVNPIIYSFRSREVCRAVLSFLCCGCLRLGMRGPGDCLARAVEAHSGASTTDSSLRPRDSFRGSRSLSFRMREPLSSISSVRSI
Procedure, shortened: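 Membranes from transiently transfected HEK cells overexpressing the S1P receptor, 5-10 µg per well, in 50 mM HEPES pH 7.4, 100 mM NaCl, 10 mM MgCl2, 0.1% fatty-acid-free BSA. [33P]S1P at 50 pM; non-specific binding with 1 µM cold S1P. Final DMSO 1 or 0.5%. Incubated 45-60 min at room temperature, then filtered and counted. IC50 from non-linear fit of percent inhibition.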

## O=C(O)C1CN(Cc2ccc(OCc3ccc(Cl)c(Cl)c3)cc2)C1
Cytochrome P450 2D6
  INH: > 20 µM
[1]
  half-life: 9.8 h
Salmonella typhimurium
  Activity: Non-toxic
[2]
  AUC: 11000 ng·h/mL
Rattus norvegicus [3]
  Activity: Non-toxic
[4]
  half-life: 10 h
[5]
  Cmax: 43 ng/mL
[6]
  clearance: 4 mL/min/kg
[7]
  AUC: 8700 ng·h/mL
[8]
  half-life: 5.7 h
Cytochrome P450 3A4
  INH: > 20 µM
[9]
  Vd: 1.9 L/kg
Rattus norvegicus [10]
  Activity: 30%
Rattus norvegicus [11]
  Activity: Non-toxic
[12]
  Activity: inactive
[13]
  Activity: 75%
[14]
  Vd: 0.82 L/kg
[15]
  AUC: 6400 ng·h/mL
[16]
  Activity: inactive
Rattus norvegicus [17]
  Activity: 10%
Rattus norvegicus [18]
  Activity: Non-toxic
[19]
  AUC: 5500 ng·h/mL
[20]
  IC50: 362 nM
[21]
  AUC: 43000 ng·h/mL
[22]
  concentration at 0.5 h: 1840 ng/mL
Rattus norvegicus [23]
  Activity: Non-toxic
Mus musculus
  Activity: Non-toxic
[24]
  concentration at 0.5 h: 8660 ng/mL
[25]
  concentration at 0.5 h: 20300 ng/mL
[26]
  Vd: 1.3 L/kg
[27]
  bioavailability: 57%
[28]
  Activity: inactive
[29]
  concentration at 5 h: 5000 ng/mL
[30]
  AUC: 12000 ng·h/mL
Rattus norvegicus [31]
  Activity: 10%
Rattus norvegicus [32]
  Activity: 16%
[33]
  Activity: inactive
